Assay outcomes: PubChem BioAssay, several laboratories
In the library only some 1.6% were active in any assay of this set; here they are far more common.
NOD2 RIPK2 PPI: NOD2-RIPK2 binding disruptors in cells, primary screen, fluorescence, CHO cells, BLA complementation | Receptor-interacting serine/threonine-protein kinase 2 (Homo sapiens), O43353 | CCF4 ratio | inhibition, % at 4.98 µM | 360,000 compounds, 0.38% hits; in the data active means inhibition above about 21%;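 further: 0% = vehicle only and 100% = reference blocker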
Target sequence (O43353 whole entry, looked up): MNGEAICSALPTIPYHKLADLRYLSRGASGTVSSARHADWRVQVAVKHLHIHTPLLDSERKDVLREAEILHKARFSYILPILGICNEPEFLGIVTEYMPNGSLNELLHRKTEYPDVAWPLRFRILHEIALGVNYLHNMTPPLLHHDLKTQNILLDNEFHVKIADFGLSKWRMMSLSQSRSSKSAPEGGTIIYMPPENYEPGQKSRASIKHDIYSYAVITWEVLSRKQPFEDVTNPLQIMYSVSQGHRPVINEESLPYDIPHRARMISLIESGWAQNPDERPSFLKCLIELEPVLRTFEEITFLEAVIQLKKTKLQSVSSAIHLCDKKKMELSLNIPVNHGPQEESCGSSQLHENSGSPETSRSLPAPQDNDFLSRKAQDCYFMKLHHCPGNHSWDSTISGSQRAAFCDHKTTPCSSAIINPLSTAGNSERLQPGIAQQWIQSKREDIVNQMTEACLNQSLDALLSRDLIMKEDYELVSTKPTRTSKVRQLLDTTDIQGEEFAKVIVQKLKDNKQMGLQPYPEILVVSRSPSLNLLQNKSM
TLR4-MyD88 BLA: inhibitors of TLR4-MyD88 association in cells, primary screen, cell-based, HeLa CL3-4, BLA complementation, FRET ratio. Toll-like receptor 4 (Homo sapiens) + Myeloid differentiation primary response protein …. HeLa CL3-4 TLR4/MyD88 BLA complementation. inhibition, % at 8.4 µM. 200,000 compounds, 0.18% hits. AID 861, 2007; in the data active means inhibition above about 25%;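 further: 0% = vehicle and 100% = reference inhibitor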
SR-BI DiI-HDL act: activators of SR-BI mediated DiI-HDL uptake, primary screen, ldlA[mSR-BI] CHO cells, DiI fluorescence | activation, % at 12.5 µM | 320,000 compounds, 0.096% hits | 3 h; 100 = double the neutral-control signal;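 active means mean replicate activation of at least 60% and every replicate at or above 60%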;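 further: 0% = median plate neutral-control signal and 100% = twice that signal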
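System: LDL receptor-deficient CHO ldlA cells overexpressing murine SR-BI | Timing: 3 h uptake period with compound, 37 °C | Medium: HEPES-buffered (25 mM, pH 7.4) F12 plus 0.5% BSA | Dosing: Single-point compound dose | Signal: Bottom-read fluorescence, 550/595 nm | Read-out: Retained DiI signal reflecting DiI-HDL uptake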
TLR9-MyD88 block: inhibitors of TLR9-MyD88 association in cells, primary screen, cell-based, CHO, BLA complementation, fluorescence | Toll-like receptor 9 (Homo sapiens) + Myeloid differentiation primary response protein … | CCF4 FRET ratio | inhibition, % at 4.98 µM | 340,000 compounds, 0.21% hits | AID 504734, 2011;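 active means inhibition above the mean over all tested compounds plus 3 SD, cut at about 21% in these data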;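 further: 0% = DMSO only wells and 100% = clavulanate BLA inhibitor control wells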
SR-BI DiI inh: inhibitors of SR-BI mediated HDL lipid uptake, primary screen, ldlA[mSR-BI] cells, fluorescence, single point | Scavenger receptor class B member 1 (Mus musculus), Q61009 | ldlA[mSR-BI] CHO cells, DiI-HDL uptake fluorescence, 3 h | inhibition, % at 12.5 µM | 320,000 compounds, 0.96% hits | AID 488896, 2010;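 active means mean replicate inhibition of at least 70% and a set share of replicates each scoring 70 or more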;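 further: 0% = median of neutral control wells and 100% = median of positive control wells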
Hep lipid drop: inhibitors of hepatocyte lipid droplet formation, primary screen, imaging, high-throughput imaging, BODIPY stain; AML12 mouse hepatocytes, oleate lipid droplets; inhibition, % at 6.5 µM; 240,000 compounds, 0.4% hits;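 active means lipid droplet intensity inhibited by at least 50%, with more than 500 cells counted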
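material = mouse AML12 hepatocyte cell line, fixed after treatment | also added = 100 µM oleic acid challenge | doses = compound at 6.5 µM only | schedule = overnight exposure | technique = Image-based BODIPY and DAPI two-channel analysis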
Lipid drop inh: hepatocyte lipid droplet accumulation inhibitors, confirmation, imaging, AML12 mouse hepatocytes, single concentration, high-content; 870 compounds, 65% hits; shares compounds with Hep lipid drop; AID 463183, 2010; BODIPY lipid droplet imaging; droplets induced with 100 µM oleic acid; inhibition, % at 5.2 µM;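 active means inhibition of lipid droplet metric at least 50%, with more than 300 cells in each of four replicates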;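 further: plate controls were DMSO with oleic acid for no effect and 5 µM Triacsin-C for full effect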
AML12 tox img: AML12 hepatocyte cytotoxicity, counter-screen for hepatic lipid droplet formation project, imaging, DAPI nuclear morphology imaging. shares compounds with Hep lipid drop. AML12 mouse hepatocytes; stronger effect = higher value; cells fed 100 µM oleate overnight. z-score at 5 µM. 870 compounds, 3% hits. AID 463200, 2010; in the data active means z-score above about 6.3;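 further: compound exposure lasted overnight at 37 °C before fixation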
AML12 tox ATP: AML12 hepatocyte cytotoxicity, confirmation, cytotoxicity control for hepatic lipid droplet formation project, cell-based, single concentration | AML12 mouse hepatocyte viability, ATP luminescence; cells loaded with 100 µM oleic acid | 530 tested, under 10 active | cytotoxicity, % at 50 µM | shares compounds with Hep lipid drop;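 active means cytotoxicity above 50% in each of four replicates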;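 further: compound exposure lasted overnight at 37 °C before the ATP read; 0% = DMSO-treated cells and 100% = wells with no cells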
Numbers without * were called inactive; x = no result given.

SMILES | NOD2 RIPK2 PPI | TLR4-MyD88 BLA | SR-BI DiI-HDL act | TLR9-MyD88 block | SR-BI DiI inh | Hep lipid drop | Lipid drop inh | AML12 tox img | others
CCOc1cc(/C=N/NC(=O)c2ccc(CN3CCOCC3)cc2)ccc1OC | 1.9 | 5.8 | -48.1 | -4.0 | 48.1 | 12.7 | x | x
N#CCC(=O)Nc1ncn(Cc2ccccc2Cl)n1 | -2.7 | 18.6 | 20.3 | 6.8 | -20.3 | 20.1 | x | x
CN(C(=O)COC(=O)CNC(=O)c1sc2ccccc2c1Cl)C1CCS(=O)(=O)C1 (stereo unspecified) | -3.5 | x | -1.4 | -0.7 | 1.4 | x | x | x
Cc1ccc(S(=O)(=O)/C(C#N)=C/c2c(N3CCC(C(N)=O)CC3)nc3ccccn3c2=O)cc1 | 6.0 | 2.1 | 7.9 | 3.1 | -7.9 | -1.7 | x | x
Cc1ccc(NC(=O)CN(C)C(=O)Cc2ccc(Cl)c(Cl)c2)cc1 | -6.5 | x | x | -5.7 | x | 13.5 | x | x
CCN(CC)S(=O)(=O)c1ccc(N2C(=O)CC2(/C=C/c2ccccc2)C(=O)NC2CCCC2)cc1 (stereo unspecified) | -3.2 | -9.2 | 51.4 | -1.3 | -51.4 | 62.8* | 74.0 | 0.43
CN(C(=O)COC(=O)/C=C/c1ccc(C(F)(F)F)cc1)c1c(N)n(Cc2ccccc2)c(=O)[nH]c1=O | -0.2 | x | -5.3 | -5.9 | 5.3 | x | x | x
O=C(CCCn1c(=S)[nH]c2cc3c(cc2c1=O)OCO3)NCc1cccc(Cl)c1 | 6.6 | x | -18.4 | 3.2 | 18.4 | -3.2 | x | x
CCN(C1CCCCC1)S(=O)(=O)c1cc2c3c(c1)CCN3C(=O)CC2 | -0.3 | x | -23.7 | 7.0 | 23.7 | x | x | x
O=C(CSc1nc(=O)[nH]c2c1CCCC2)Nc1ccc(F)cc1F | 0.2 | x | -10.1 | 4.7 | 10.1 | x | x | x
CCOC(=O)c1c(C)[nH]c(N=Nc2ccccc2Cl)c1C | 5.1 | x | x | 0.6 | x | 64.8* | 104.8* | 0.393 | AML12 tox ATP=4.7
Cc1ccc(-n2nc3c(=O)n(CC(=O)NC(C)CCc4ccccc4)nc(C)c3c2C)cc1 (stereo unspecified) | 2.3 | x | -41.1 | 1.3 | 41.1 | 87.8* | 77.0* | -0.483 | AML12 tox ATP=4.7
CCOc1cc2c(cc1OCC)C(c1ccc(OC)cc1)N(c1ccccc1)C(=O)C2 (stereo unspecified) | -10.7 | 0.8 | -3.4 | 6.4 | 3.4 | 50.9* | 60.1* | -1.05 | AML12 tox ATP=1.7
CCOC(=O)c1c(C)nc2sc(C(N)=O)c(N)c2c1-c1ccccc1 | 1.8 | 6.4 | 19.1 | -1.8 | -19.1 | 5.4 | x | x
Cc1ccc(-n2nc3c(=O)n(CC(=O)NC4CCCCC4)nc(C)c3c2C)cc1 | 1.7 | x | 13.8 | -0.2 | -13.8 | 56.9* | 87.9* | -0.233 | AML12 tox ATP=16.7
C=CCN(C(=O)c1csnn1)C(C(=O)NCc1ccccc1)c1ccccc1F (stereo unspecified) | -5.9 | x | 32.9 | -0.9 | -32.9 | 50.9* | 55.5 | 0.492 | AML12 tox ATP=1.5
Cc1cccc(NC(=O)CSc2nc3ccccc3nc2N2CCCC2)c1 | 0.9 | x | 5.0 | -1.8 | -5.0 | 62.8* | 102.2* | 0.575 | AML12 tox ATP=8.9
CCN(CC)C(=O)[C@H]1CC(CC(=O)NCCCn2ccnc2)C(=O)N2CCc3c([nH]c4ccc(OC)cc34)[C@]12C (stereo partly specified) | -4.5 | x | 1.9 | 2.3 | -1.9 | x | x | x
O=C(NCc1ccccc1F)C1CCN(C(=O)c2sccc2-n2cccc2)CC1 | -0.7 | 1.5 | -69.2 | 4.9 | 69.2 | -14.3 | x | x
Cc1nnc(NC(=O)CSc2nnc(CNC(=O)c3ccc(S(=O)(=O)N(C)C)cc3)o2)s1 | 4.1 | x | -9.2 | -1.1 | 9.2 | -0.8 | x | x
